The source of these data is ChEMBL document CHEMBL1759951, “Furostanol saponins from the rhizomes of Dioscorea japonica and their effects on NGF induction” (Bioorg Med Chem Lett, 2011).

One data set deals with C6. The data set is described as follows: Induction of NGF production in rat C6 cells at 20 uM after 24 hrs by ELISA relative to untreated control. It is filed as functional. The method, boiled down: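 C6 glioma cells treated at 20 μM for 24 h; NGF released into C6-conditioned medium quantified by ELISA, reported as percentage of untreated control. Means ± SD from three independent experiments run in triplicate; Student's t-test versus control, p < 0.05.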
(ELISA stands for enzyme-linked immunosorbent assay.)

A short description of data set [1]: Cytotoxicity against rat C6 cells assessed as viable cells at 20 uM after 24 hrs by MTT assay. It is filed as cell-based. Particulars: read-out: Activity. Put shortly:
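C6 rat glioma cells exposed to test agent at 20 μM for 24 h; viability read by MTT and expressed as percentage of untreated control. Means ± SD of three independent experiments, each in triplicate; significance versus control by Student's t-test (p < 0.05).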
(Tetrazolium dyes change colour on reduction, which living cells bring about.)

In the data set with C6, `COCC(=O)c1ccc(O)cc1` registered an Activity of 105.6%. In data set [1], the viability at 24 h, 20 µM worked out at 99.8%.
In turn, `CCCCO[C@]1(CO)O[C@H](CO)[C@@H](O)[C@@H]1O` registered an Activity with C6 of 117.5%. Moreover, in data set [1], the viability at 24 h, 20 µM worked out at 102%.
Regarding `COc1cc(CC[C@@H](O)C[C@@H](O)CCc2ccc(O)c(OC)c2)ccc1O`, the Activity with C6 was found to be 120.7%. The viability at 24 h, 20 µM in data set [1] was 102%.
`NC(=O)NC1NC(=O)NC1=O` (centres undefined) [ALLANTOIN] registered an Activity in the data set on C6 of 102.4%. Moreover, the viability at 24 h, 20 µM in data set [1] is 100%.
Regarding `COc1cc(O)cc(CCc2ccccc2O)c1` [BATATASIN IV], the Activity in the data set on C6 was determined as 106.1%. In data set [1], the viability at 24 h, 20 µM turned out to be 95%.
As to `CC[C@H](CC[C@@H](C)[C@H]1CC[C@H]2[C@@H]3CC=C4C[C@@H](O)CC[C@]4(C)[C@H]3CC[C@]12C)C(C)C` [BETA-SITOSTEROL], in the data set on C6, the Activity amounted to 106.1%. Besides, in data set [1], the viability at 24 h, 20 µM turned out to be 104%.
The compound `CC1=CC(=O)CC(C)(C)[C@@]1(O)/C=C/[C@@H](C)O` [BLUMENOL A] displayed an Activity in the data set on C6 of 122.2%. Besides, the viability at 24 h, 20 µM in data set [1] is 101%.
In turn, `C[C@H](CC[C@@]1(O)O[C@H]2C[C@H]3[C@@H]4CC=C5C[C@@H](O[C@@H]6O[C@H](CO)[C@@H](O[C@@H]7OC[C@H](O)[C@H](O)[C@H]7O)[C@H](O)[C@H]6O[C@@H]6O[C@@H](C)[C@H](O)[C@@H](O)[C@H]6O)CC[C@]5(C)[C@H]4CC[C@]3(C)[C@H]2[C@@H]1C)CO[C@@H]1O[C@H](CO)[C@@H](O)[C@H](O)[C@H]1O` [COREAJAPONINS A] had an Activity in the data set with C6 of 107.2%. The viability at 24 h, 20 µM in data set [1] is 106%.
The matching figures for `CO[C@]1(CC[C@@H](C)CO[C@@H]2O[C@H](CO)[C@@H](O)[C@H](O)[C@H]2O)O[C@H]2C[C@H]3[C@@H]4CC=C5C[C@@H](O[C@@H]6O[C@H](CO)[C@@H](O[C@@H]7OC[C@H](O)[C@H](O)[C@H]7O)[C@H](O)[C@H]6O[C@@H]6O[C@@H](C)[C@H](O)[C@@H](O)[C@H]6O)CC[C@]5(C)[C@H]4CC[C@]3(C)[C@H]2[C@@H]1C` [COREAJAPONINS B]: 132.9% and 98%.
Take `Oc1cc(O)cc(CCc2ccccc2)c1` [DIHYDROPINOSYLVIN]: the Activity in the data set with C6 is on record as 117%. Also, in data set [1], the viability at 24 h, 20 µM was 105%.
For the compound `CC(=O)CCc1ccc(O)cc1` [RASPBERRYKETONE], the Activity in the data set on C6 was determined as 106.8%. In data set [1], the viability at 24 h, 20 µM is 101%.
On the same counts, the results for `COc1cc(O)cc(CCc2ccccc2OC)c1` [STILBOSTEMINN] are 104.6% and 104%.
